From ChEMBL document CHEMBL4033799, “Stable and Long-Lasting, Novel Bicyclic Peptide Plasma Kallikrein Inhibitors for the Treatment of Diabetic Macular Edema” (J Med Chem, 2018)
*1 amine or outer side, *2 acyl side, *3 side chain or, on linkers, in order; H or OH if unused. Where a SMILES comes first, the peptide text is derived from it. Bridges are numbered along the chain shown (N, C = ends). TBMB = c1c(C[*:1])cc(C[*:3])cc1C[*:2]

How the values were obtained:
[1] = system: Plasma; experiment: Stability in rat plasma at 50 uM incubated for 2 days by MALDI-TOF analysis; type: ADME, cell-free; conditions: 48 h
How it was run: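 Qualitative stability test. 1 mM DMSO stock diluted into citrated rat plasma to 50 μM and held at 37 °C for up to 2 days. Aliquots at time points quenched in 1:1 acetonitrile/methanol and centrifuged. Supernatant mixed with 30 mM ammonium bicarbonate. Parent mass and protease metabolites detected by MALDI-TOF.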

[2] = biological target: Plasma kallikrein (Homo sapiens, UniProt P03952); experiment: Inhibition of human plasma kallikrein using fluorogenic H-Pro-Phe-Arg-AMC peptide as substrate preincubated for 15 mins followed by substrate addition measured by fluorescence-based assay; conditions: read-out: Ki(app)
[3] = biological target: Plasma kallikrein (Rattus norvegicus, UniProt P14272); experiment: Inhibition of recombinant Sprague-Dawley rat plasma kallikrein using fluorogenic H-Pro-Phe-Arg-AMC peptide as substrate preincubated for 15 mins followed by substrate addition measured by fluorescence-based assay; conditions: read-out: Ki(app)
[4] = Aqueous solubility of the compound in buffer; type: physicochemical
[5] = Plasma clearance in Sprague-Dawley rat at 10 mg/kg, iv administered as infusion over 1 hr measured up to 240 mins post dose by LC-MS/MS analysis; type: ADME, organism-based
How it was run: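 Groups of 2 male Sprague-Dawley rats; 10 mg/kg infused into the jugular vein over 1 h. Serial blood drawn via tail-vein cannulae at 5–240 min into EDTA tubes and processed to plasma. Plasma assayed by LC-MS/MS against a 16–4000 ng/mL calibration line in control rat plasma.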

[6] = Half life in mouse plasma at 4 uM measured up to 24 hrs by LC-MS/MS analysis; type: ADME, cell-free
How it was run: (§1)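 Peptide from a 0.16 mM DMSO stock was added to human, rat or mouse plasma (final 4 μM) or to homogenized human vitreous (final 1 μM), with internal standard. Samples were incubated at 37 °C for up to 24 h and extracted with water/acetonitrile/methanol 1:3:3.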

[7] = system: Plasma; experiment: Drug metabolism in human plasma assessed as deltaL6H7Q6 metabolite formation at 50 uM after 18 hrs by MALDI-TOF analysis; type: ADME, cell-free
How it was run: (§2)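 Peptide from a 1 mM DMSO stock was diluted to 50 μM in citrated mouse, rat or human plasma and incubated at 37 °C for up to 2 days. Samples taken at time points were quenched in 1:1 acetonitrile/methanol and centrifuged. The supernatant was mixed with ammonium bicarbonate in acetonitrile/water, and parent peptide and metabolites were detected by MALDI-TOF.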

[8] = system: Plasma; experiment: Drug metabolism in rat plasma assessed as (5R,8S,11S,14S,17S,20S,23R)-29-[[(2R)-2-acetamido-3-hydroxy-3-oxo-propyl]sulfanylmethyl]-5-amino-14-(3-amino-3-oxo-propyl)-17-(carboxymethyl)-11-(1H-imidazol-5-ylmethyl)-8,20-diisobutyl-6,9,12,15,18,21-hexaoxo-3,25-dithia-7,10,13,16,19,22-hexazabicyclo[25.3.1]hentriaconta-1(31),27,29-triene-23-carboxylic acid metabolite formation at 50 uM after 18 hrs by MALDI-TOF analysis; type: ADME, cell-free; how it was run: as §2
[9] = system: Plasma; experiment: Drug metabolism in human plasma assessed as deltaH7Q6 metabolite formation at 50 uM after 18 hrs by MALDI-TOF analysis; type: ADME, cell-free; how it was run: as §2
[10] = Half life in rat plasma at 4 uM measured up to 24 hrs by LC-MS/MS analysis; type: ADME, cell-free; how it was run: as §1
[11] = system: Plasma; experiment: Drug metabolism in human plasma assessed as deltaLeu6 metabolite formation at 50 uM after 18 hrs by MALDI-TOF analysis; type: ADME, cell-free; how it was run: as §2
[12] = biological target: (UniProt A0A8D1M4K5); experiment: Inhibition of pig plasma kallikrein using fluorogenic H-Pro-Phe-Arg-AMC peptide as substrate preincubated for 15 mins followed by substrate addition measured by fluorescence-based assay; design: species or system Sus scrofa; conditions: read-out: Ki(app)
[13] = system: Plasma; experiment: Drug metabolism in rat plasma assessed as (5R,8S,11S,14S,17S,20S,23R)-29-[[(2R)-2-acetamido-3-[[(1S)-1-(hydroxymethyl)-2-[[(1S)-2-[(2S)-2-[[(1S)-2-hydroxy-1-methyl-2-oxo-ethyl]carbamoyl]pyrrolidin-1-yl]-1-(1H-indol-3-ylmethyl)-2-oxo-ethyl]amino]-2-oxo-ethyl]amino]-3-oxo-propyl]sulfanylmethyl]-5-amino-14-(3-amino-3-oxo-propyl)-17-(carboxymethyl)-11-(1H-imidazol-5-ylmethyl)-8,20-diisobutyl-6,9,12,15,18,21-hexaoxo-3,25-dithia-7,10,13,16,19,22-hexazabicyclo[25.3.1]hentriaconta-1(31),27,29-triene-23-carboxylic acid metabolite formation at 50 uM after 18 hrs by MALDI-TOF analysis; type: ADME, cell-free; how it was run: as §2
[14] = system: Plasma; experiment: Drug metabolism in rat plasma assessed as (5R,8S,11S,14S,17S,20S,23R)-29-[[(2R)-2-acetamido-3-[[(1S)-2-hydroxy-1-(hydroxymethyl)-2-oxo-ethyl]amino]-3-oxo-propyl]sulfanylmethyl]-5-amino-14-(3-amino-3-oxo-propyl)-17-(carboxymethyl)-11-(1H-imidazol-5-ylmethyl)-8,20-diisobutyl-6,9,12,15,18,21-hexaoxo-3,25-dithia-7,10,13,16,19,22-hexazabicyclo[25.3.1]hentriaconta-1(31),27,29-triene-23-carboxylic acid metabolite formation at 50 uM after 18 hrs by MALDI-TOF analysis; type: ADME, cell-free; how it was run: as §2
[15] = Half life in human vitreous humor at 1 uM measured up to 24 hrs by LC-MS/MS analysis; type: ADME, tissue-based; how it was run: as §1
[16] = Inhibition of rabbit plasma kallikrein using fluorogenic H-Pro-Phe-Arg-AMC peptide as substrate preincubated for 15 mins followed by substrate addition measured by fluorescence-based assay; design: species or system Oryctolagus cuniculus; conditions: read-out: Ki(app)
How it was run: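 Assays ran at 25 °C in 50 mM Tris-HCl, 250 mM NaCl, 1.5 μM BSA, pH 7.5. PKal (nominal 1–2 nM) was preincubated 15 min with serially diluted peptide. […] Human PKal was purified from plasma; rat PKal was made in-house or bought; other species were purified in-house from kaolin-activated plasma.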

[17] = Half life in human plasma at 4 uM measured up to 24 hrs by LC-MS/MS analysis; type: ADME, cell-free; how it was run: as §1

Plasma kallikrein (Rattus norvegicus, UniProt P14272), sequence (P14272 20-390 limits assumed): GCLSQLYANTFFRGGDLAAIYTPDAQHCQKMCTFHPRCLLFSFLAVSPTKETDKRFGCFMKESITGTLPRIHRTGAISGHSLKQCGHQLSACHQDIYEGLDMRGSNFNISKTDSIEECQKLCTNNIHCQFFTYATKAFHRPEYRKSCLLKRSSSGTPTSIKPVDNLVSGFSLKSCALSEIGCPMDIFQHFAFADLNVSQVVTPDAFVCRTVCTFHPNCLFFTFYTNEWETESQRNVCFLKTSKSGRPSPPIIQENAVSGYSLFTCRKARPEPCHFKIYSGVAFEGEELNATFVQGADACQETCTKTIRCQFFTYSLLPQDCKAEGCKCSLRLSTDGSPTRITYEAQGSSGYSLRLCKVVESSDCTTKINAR
Plasma kallikrein (Rattus norvegicus, UniProt P14272), sequence (P14272 391-638 limits assumed): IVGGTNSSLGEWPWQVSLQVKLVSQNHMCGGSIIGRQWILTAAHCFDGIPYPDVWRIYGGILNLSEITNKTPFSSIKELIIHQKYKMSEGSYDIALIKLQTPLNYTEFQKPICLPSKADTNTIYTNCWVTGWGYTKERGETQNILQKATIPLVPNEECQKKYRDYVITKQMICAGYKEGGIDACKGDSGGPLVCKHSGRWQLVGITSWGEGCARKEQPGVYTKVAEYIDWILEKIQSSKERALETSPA
Plasma kallikrein (Homo sapiens, UniProt P03952), sequence (P03952 20-390 limits assumed): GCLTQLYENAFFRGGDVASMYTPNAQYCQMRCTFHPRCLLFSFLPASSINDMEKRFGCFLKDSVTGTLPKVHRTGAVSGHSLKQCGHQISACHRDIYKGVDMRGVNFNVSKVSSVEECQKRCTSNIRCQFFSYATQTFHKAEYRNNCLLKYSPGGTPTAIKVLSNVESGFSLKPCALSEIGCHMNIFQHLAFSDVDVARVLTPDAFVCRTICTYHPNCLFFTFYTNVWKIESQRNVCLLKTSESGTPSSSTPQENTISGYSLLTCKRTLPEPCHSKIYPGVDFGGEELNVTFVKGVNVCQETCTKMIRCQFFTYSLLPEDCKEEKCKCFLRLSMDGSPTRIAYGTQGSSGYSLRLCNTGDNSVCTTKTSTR
Plasma kallikrein (Homo sapiens, UniProt P03952), sequence (P03952 391-638 limits assumed): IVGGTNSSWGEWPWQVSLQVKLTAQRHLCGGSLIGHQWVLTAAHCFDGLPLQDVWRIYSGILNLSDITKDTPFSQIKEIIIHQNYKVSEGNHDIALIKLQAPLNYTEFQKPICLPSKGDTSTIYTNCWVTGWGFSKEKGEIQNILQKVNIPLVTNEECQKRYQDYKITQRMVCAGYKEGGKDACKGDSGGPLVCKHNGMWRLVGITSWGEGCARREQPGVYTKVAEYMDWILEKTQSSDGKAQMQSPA

Stability [1] | Ki [2] [nM] | Ki [3] [nM] | solubility [4] | clearance [5] [mL/min/kg] | half-life at 4 µM [6] [h] | Drug metabolism [7] | Drug metabolism [8] | Drug metabolism [9] | half-life at 4 µM [10] [h] | Drug metabolism [11] | Ki [12] [nM] | Drug metabolism [13] | Drug metabolism [14] | half-life at 1 µM [15] [h] | Ki [16] [nM] | half-life at 4 µM [17] [h] | Structure (SMILES)
Unstable | 2.3 | 0.4 | Insoluble |  |  |  |  |  |  |  |  |  |  |  |  |  | CC(C)C[C@@H]1NC(=O)[C@@H]2CCCN2C(=O)[C@H](C)NC(=O)[C@H](CC(=O)O)NC(=O)[C@H](Cc2c[nH]c3ccccc23)NC(=O)[C@@H]2CCCN2C(=O)[C@@H]2CSCc3cc(cc(c3)CSC[C@@H](C(=O)N[C@@H](C)C(=O)O)NC1=O)CSC[C@H](NC(=O)[C@H](C)N)C(=O)N[C@@H](CC(N)=O)C(=O)N[C@@H]([C@@H](C)O)C(=O)N[C@@H](Cc1c[nH]c3ccccc13)C(=O)N[C@@H](CC(N)=O)C(=O)N1CCC[C@H]1C(=O)N[C@@H](Cc1c[nH]c3ccccc13)C(=O)N2 (H-ACNTWNPWCPWDAPLCA-OH; linker 2-9-16 via TBMB)
 | 0.15 | 2 |  | 156 | 1.5 | Metabolite_Detected | Metabolite_Detected | Metabolite_Detected | 2.8 | Metabolite_Detected | 3.6 | Metabolite_Detected | Metabolite_Detected | > 24 | 10 | 7 | CC(=O)N[C@H]1CSCc2cc3cc(c2)CSC[C@H](NC(=O)[C@H](CCCNC(=N)N)NC(=O)[C@H](C)NC(=O)[C@@H]2CCCN2C(=O)[C@H](Cc2c[nH]c4ccccc24)NC(=O)[C@H](CO)NC1=O)C(=O)N[C@@H](CC(C)C)C(=O)N[C@@H](Cc1cnc[nH]1)C(=O)N[C@@H](CCC(N)=O)C(=O)N[C@@H](CC(=O)O)C(=O)N[C@@H](CC(C)C)C(=O)N[C@H](C(=O)O)CSC3 (Ac-CSWPARCLHQDLC-OH; linker 1-7-13 via TBMB)
